Legend:
[1] = Percent increase in life span of test animals compared to untreated tumor-bearing control group A animals at a dose of 100 mg/kg; type: functional; settings: Mus musculus
[2] = Percent increase in life span of test animals compared to untreated tumor-bearing control group C animals at a dose of 25 mg/kg; type: functional; settings: Mus musculus
[3] = test system: P388; assay: Log cell population relative to cell population at the beginning of treatment compared to control group A at a dose of 12.5 mg/kg; type: functional, Mus musculus
[4] = test system: P388; assay: Log cell population relative to cell population at the beginning of treatment compared to control group C at a dose of 12.5 mg/kg; type: functional, Mus musculus
[5] = Percent increase in life span of test animals compared to untreated tumor-bearing control group C animals at a dose of 6.25 mg/kg; type: functional; settings: Mus musculus
[6] = test system: P388; assay: Log cell population relative to cell population at the beginning of treatment compared to control group C at a dose of 25 mg/kg; type: functional, Mus musculus
[7] = Percent increase in life span of test animals compared to untreated tumor-bearing control group A animals at a dose of 50 mg/kg; type: functional; settings: Mus musculus
[8] = Percent increase in life span of test animals compared to untreated tumor-bearing control group B animals at a dose of 25 mg/kg; type: functional; settings: Mus musculus
[9] = Toxicity day survivors expressed as number of animals that survived to day five/ number of test animals under control group B at a dose of 50 mg/kg; 6 survived out of 6; type: functional, Mus musculus
[10] = Antileukemic activity against Murine P388 lymphocytic leukemia, body weight difference of the test animals compared to control group A animals at a dose of 100 mg/kg; type: functional, Mus musculus; parameters: unit not given here
Outline: (§1)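 CD2F1 mice implanted intraperitoneally with ascitic fluid carrying ca. 1×10^6 P388 cells, under the NCI protocol. Dosing was intraperitoneal, starting 24 h after inoculation, then every 24 h for five doses in total. The body weight difference of treated mice is taken against untreated controls. Toxicity day survivors are the mice alive at day five out of those tested.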

[11] = Toxicity day survivors expressed as number of animals that survived to day five/ number of test animals under control group C at a dose of 100 mg/kg; 6 survived out of 6; type: functional, Mus musculus
[12] = Antileukemic activity against Murine P388 lymphocytic leukemia, body weight difference of the test animals compared to control group C animals at a dose of 6.25 mg/kg; type: functional, Mus musculus; outline: as §1
[13] = Percent increase in life span of test animals compared to untreated tumor-bearing control group C animals at a dose of 100 mg/kg; type: functional; settings: Mus musculus
[14] = Toxicity day survivors expressed as number of animals that survived to day five/ number of test animals under control group A at a dose of 50 mg/kg; 6 survived out of 6; type: functional, Mus musculus
[15] = Antileukemic activity against Murine P388 lymphocytic leukemia, body weight difference of the test animals compared to control group A animals at a dose of 12.5 mg/kg; type: functional, Mus musculus; outline: as §1
[16] = test system: P388; assay: Log cell population relative to cell population at the beginning of treatment compared to control group B at a dose of 50 mg/kg; type: functional, Mus musculus
[17] = Antileukemic activity against Murine P388 lymphocytic leukemia, body weight difference of the test animals compared to control group B animals at a dose of 6.25 mg/kg; type: functional, Mus musculus; outline: as §1
[18] = Antileukemic activity against Murine P388 lymphocytic leukemia, body weight difference of the test animals compared to control group B animals at a dose of 50 mg/kg; type: functional, Mus musculus; parameters: unit not given here; outline: as §1
[19] = Percent increase in life span of test animals compared to untreated tumor-bearing control group A animals at a dose of 25 mg/kg; type: functional; settings: Mus musculus
[20] = test system: P388; assay: Log cell population relative to cell population at the beginning of treatment compared to control group A at a dose of 50 mg/kg; type: functional, Mus musculus
[21] = test system: P388; assay: Log cell population relative to cell population at the beginning of treatment compared to control group B at a dose of 6.25 mg/kg; type: functional, Mus musculus
[22] = Percent increase in life span of test animals compared to untreated tumor-bearing control group B animals at a dose of 12.5 mg/kg; type: functional; settings: Mus musculus
[23] = test system: P388; assay: Percent increase in life span of test animals compared to untreated tumor-bearing control group B animals at a dose of 50 mg/kg; type: functional; settings: Mus musculus
[24] = Toxicity day survivors expressed as number of animals that survived to day five/ number of test animals under control group A at a dose of 25 mg/kg; 6 survived out of 6; type: functional, Mus musculus
[25] = test system: P388; assay: Log cell population relative to cell population at the beginning of treatment compared to control group B at a dose of 12.5 mg/kg; type: functional, Mus musculus
[26] = Toxicity day survivors expressed as number of animals that survived to day five/ number of test animals under control group A at a dose of 12.5 mg/kg; 6 survived out of 6; type: functional, Mus musculus
[27] = Antileukemic activity against Murine P388 lymphocytic leukemia, body weight difference of the test animals compared to control group A animals at a dose of 25 mg/kg; type: functional, Mus musculus; parameters: unit not given here; outline: as §1
[28] = test system: P388; assay: Log cell population relative to cell population at the beginning of treatment compared to control group B at a dose of 25 mg/kg; type: functional, Mus musculus
[29] = Percent increase in life span of test animals compared to untreated tumor-bearing control group C animals at a dose of 12.5 mg/kg; type: functional; settings: Mus musculus
[30] = Antileukemic activity against Murine P388 lymphocytic leukemia, body weight difference of the test animals compared to control group B animals at a dose of 25 mg/kg; type: functional, Mus musculus; parameters: unit not given here; outline: as §1
[31] = Antileukemic activity against Murine P388 lymphocytic leukemia, body weight difference of the test animals compared to control group A animals at a dose of 50 mg/kg; type: functional, Mus musculus; parameters: unit not given here; outline: as §1
[32] = Percent increase in life span of test animals compared to untreated tumor-bearing control group A animals at a dose of 12.5 mg/kg; type: functional; settings: Mus musculus
[33] = Toxicity day survivors expressed as number of animals that survived to day five/ number of test animals under control group C at a dose of 25 mg/kg; 6 survived out of 6; type: functional, Mus musculus
[34] = Percent increase in life span of test animals compared to untreated tumor-bearing control group B animals at a dose of 100 mg/kg; type: functional; settings: Mus musculus
[35] = Percent increase in life span of test animals compared to untreated tumor-bearing control group A animals at a dose of 6.25 mg/kg; type: functional; settings: Mus musculus
[36] = Percent increase in life span of test animals compared to untreated tumor-bearing control group B animals at a dose of 6.25 mg/kg; type: functional; settings: Mus musculus
[37] = test system: P388; assay: Log cell population relative to cell population at the beginning of treatment compared to control group A at a dose of 25 mg/kg; type: functional, Mus musculus
[38] = Antileukemic activity against Murine P388 lymphocytic leukemia and toxicity day survivors expressed as number of animals that survived to day five/ number of test animals under control group C at a dose of 50 mg/kg; 6 survived out of 6; type: functional, Mus musculus
[39] = Toxicity day survivors expressed as number of animals that survived to day five/ number of test animals under control group A at a dose of 100 mg/kg; 6 survived out of 6; type: functional, Mus musculus
[40] = Toxicity day survivors expressed as number of animals that survived to day five/ number of test animals under control group B at a dose of 12.5 mg/kg; 6 survived out of 6; type: functional, Mus musculus

CC(C)NC(=O)OCc1c(COC(=O)NC(C)C)c(-c2ccc(Cl)c(Cl)c2)n2c1CCC2
ILS at 100 mg/kg [1]: 48%
ILS at 25 mg/kg [2]: 55%
KE [3]: 1.4
KE [4]: -0.07
ILS at 6.25 mg/kg [5]: 26%
KE [6]: 1.85
ILS at 50 mg/kg [7]: 97%
ILS at 25 mg/kg [8]: 66%
TDS [9]: 6
BWD [10]: -4.2
TDS [11]: 6
BWD [12]: -1.1
ILS at 100 mg/kg [13]: 123%
TDS [14]: 6
BWD [15]: -0.6
KE [16]: 5.71
BWD [17]: -0.5
BWD [18]: -3.1
ILS at 25 mg/kg [19]: 75%
KE [20]: 4.35
KE [21]: 0.69
ILS at 12.5 mg/kg [22]: 45%
ILS at 50 mg/kg [23]: 95%
TDS [24]: 6
KE [25]: 1.08
TDS [26]: 6
BWD [27]: -1.7
KE [28]: 3.01
ILS at 12.5 mg/kg [29]: 32%
BWD [30]: -2.2
BWD [31]: -2.6
ILS at 12.5 mg/kg [32]: 56%
TDS [33]: 6
ILS at 100 mg/kg [34]: -14%
ILS at 6.25 mg/kg [35]: 51%
ILS at 6.25 mg/kg [36]: 41%
KE [37]: 2.81
TDS [38]: 6
TDS [39]: 6
TDS [40]: 6
